Bioassay records deposited in PubChem BioAssay by several laboratories.
ABHD5-PLIN5 inh: inhibitors of human ABHD5-perilipin-5 interaction | Q00G26+Q8WTS1 | Split G. princeps luciferase complementation, luminescence, 4 h | inhibition, % at 4 µM | 360,000 compounds, 0.78% hits;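 active means inhibition above the mean inhibition across every tested compound plus 3 SD, cut at about 22% in these data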
PfGluPho inh: PfG6PD (Plasmodium falciparum) enzyme inhibition; PfGluPho enzyme, NADPH resazurin-diaphorase fluorescence; inhibition, % at 20 µM; 350,000 compounds, 0.78% hits;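 active means inhibition reaching at least a set limit at 20 µM in the primary screen, cut at about 59% in these data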
Granule exo inh: lytic granule exocytosis inhibition | TALL-104 LAMP-1 surface exposure, flow cytometry; cells stimulated with thapsigargin and PMA | inhibition, % at 10 µM | 360,000 compounds, 0.66% hits | AID 651702;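 active means inhibition above about 55%, limit read from the data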
HKDC1 inhibitor: inhibitors of human hexokinase HKDC1; 340,000 compounds, 0.16% hits; inhibition, % at 20 µM; recombinant HKDC1, G6PDH/diaphorase resazurin coupled fluorescence;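 active means inhibition above about 35% when tested at 20 µM, limit read from the data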
Target sequence (Q2TB90 whole entry, looked up): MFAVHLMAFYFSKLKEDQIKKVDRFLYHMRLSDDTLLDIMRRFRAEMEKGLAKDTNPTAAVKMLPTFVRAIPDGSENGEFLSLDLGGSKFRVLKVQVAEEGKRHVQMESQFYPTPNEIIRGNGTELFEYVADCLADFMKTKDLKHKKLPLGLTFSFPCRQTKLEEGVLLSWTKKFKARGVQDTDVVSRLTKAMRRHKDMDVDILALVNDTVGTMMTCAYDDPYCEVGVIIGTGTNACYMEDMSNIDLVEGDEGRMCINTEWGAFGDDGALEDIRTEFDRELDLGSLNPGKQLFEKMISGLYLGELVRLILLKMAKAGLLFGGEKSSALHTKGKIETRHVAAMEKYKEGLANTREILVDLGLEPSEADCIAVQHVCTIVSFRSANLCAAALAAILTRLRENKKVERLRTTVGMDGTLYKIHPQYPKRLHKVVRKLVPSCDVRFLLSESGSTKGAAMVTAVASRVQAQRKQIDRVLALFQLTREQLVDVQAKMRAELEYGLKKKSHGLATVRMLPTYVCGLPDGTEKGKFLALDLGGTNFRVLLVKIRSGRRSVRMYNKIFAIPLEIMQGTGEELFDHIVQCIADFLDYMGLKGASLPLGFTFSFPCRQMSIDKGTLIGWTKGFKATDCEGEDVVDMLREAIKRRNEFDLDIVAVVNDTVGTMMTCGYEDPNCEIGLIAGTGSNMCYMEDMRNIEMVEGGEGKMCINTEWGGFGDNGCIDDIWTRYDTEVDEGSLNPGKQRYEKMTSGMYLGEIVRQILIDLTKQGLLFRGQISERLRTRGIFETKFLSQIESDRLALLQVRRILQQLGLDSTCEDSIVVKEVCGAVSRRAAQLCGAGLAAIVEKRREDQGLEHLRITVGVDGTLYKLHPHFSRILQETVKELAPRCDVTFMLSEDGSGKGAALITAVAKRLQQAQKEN
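Material: recombinant HKDC1 hexokinase; Amount: HKDC1 at 5 µg/mL; Medium: Tris pH 8.0 buffer with MgCl2, Tween-20, BSA, BME; Schedule: 90 min reaction incubation at room temperature, dark; Technique: coupled resazurin fluorescence, excitation 525 nm, emission 613 nm.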
ABHD5 PLIN5 conf: confirmation of human ABHD5-PLIN5 interaction inhibitors; shares compounds with ABHD5-PLIN5 inh; biochemical ABHD5-PLIN5 interaction, luminescence; inhibition, % at 4 µM; 2,200 compounds, 67% hits; in the data active means inhibition above about 23%
HNF4 counter: HNF4 split-luciferase signal hit, counter-screen. shares compounds with ABHD5-PLIN5 inh. HNF4 dimerization, luminescence, biochemical. inhibition, % at 4 µM. 2,200 compounds, 77% hits. AID 651674;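 active means mean inhibition across replicate wells exceeding the computed hit threshold, cut at about 13% in these data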;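 further: light from luciferase halves that rejoin when HNF4 fusion proteins dimerize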
Of the large screens only hits and unclear results are named; the others gave an inactive call (follow-up assays come after a bar, where shown). Rows were chosen to be rich in hits. Some 2.2% of all compounds tested hit in one or more screens of this group.

CCSC1=NC(C)(C)C=C(/C=C/c2ccc(Cl)cc2Cl)N1	ABHD5-PLIN5 inh 26.2 | ABHD5 PLIN5 conf 32.2 | HNF4 counter 33.3
COc1ccc(C)cc1NC(=O)NNC(=O)C(C)Oc1ccc([N+](=O)[O-])cc1 (stereo not given)	none
OCCN1CCN(CCCN2c3ccccc3Sc3ccc(Cl)cc32)CC1	none
Cc1nnnn1/C(=C\c1ccccc1)C(=O)OCC(=O)Nc1ccc(Cl)cc1F	ABHD5-PLIN5 inh 68 | ABHD5 PLIN5 conf 92 | HNF4 counter 85
O=C(NCc1ccco1)c1nn2c(C(F)(F)F)cc(-c3cccs3)nc2c1Br	ABHD5-PLIN5 inh 26 | ABHD5 PLIN5 conf 34 | HNF4 counter 62
COc1ccc(C2NCCc3c2[nH]c2ccccc32)cc1COc1ccc(F)cc1 (stereo not given)	ABHD5-PLIN5 inh 29.3 | ABHD5 PLIN5 conf inactive | HNF4 counter 18.4
CCC(CC)C(=O)Nc1cccc(C(=O)NCc2ccco2)c1	ABHD5-PLIN5 inh 25.4 | ABHD5 PLIN5 conf 24.8 | HNF4 counter 31.1
Cc1c(CCC(=O)N[C@@H](C)C(=O)O)c(=O)oc2cc3occ(-c4ccccc4)c3cc12	none
CC(=O)OCC1OC(n2ccc3ccccc32)C(OC(C)=O)C(OC(C)=O)C1OC(C)=O (stereo not given)	none
O=C(Cc1ccccc1)Nc1ccc(S(=O)(=O)N2CCOCC2)cc1	none
O=C(/C=C/c1ccnc2ccccc12)c1cccs1	ABHD5-PLIN5 inh 63.0 | ABHD5 PLIN5 conf 91.7 | HNF4 counter 91.8
CSCCC(NC(=O)COc1ccccc1)C(=O)OC(C)C(=O)Nc1ccccc1C (stereo not given)	none
O=S(=O)(CS(=O)(=O)c1ccc(Cl)cc1)c1ccc(Cl)cc1	none
CCCCC1CCC(C(=O)Nc2ccccc2N2CCOCC2)CC1 (stereo not given)	none
Cc1ccc(OCC(=O)N2N=C(c3ccc(Cl)cc3)CC2c2ccco2)c([N+](=O)[O-])n1 (stereo not given)	ABHD5-PLIN5 inh 24 | ABHD5 PLIN5 conf inactive | HNF4 counter 14
OCCN1CCN(c2nc(NCc3ccco3)c3ccccc3n2)CC1	none
C/C=C/C=C/C(=O)[C@@H]1[C@@H]([C@]2(C)OC(=O)C(C)=C2O)[C@H]2/C(=C(O)/C=C/C=C/C)C(=O)[C@]1(C)C(=O)C2(C)O (stereo not given in full)	ABHD5-PLIN5 inh 35 | ABHD5 PLIN5 conf 44 | HNF4 counter 25
CN(C)S(=O)(=O)N1CCN(c2ccc([N+](=O)[O-])c(N3CCCCC3)c2)CC1	none
COC(=O)[C@]12CCCCC=C1N(Cc1ccc(Cl)cc1Cl)C(=O)[C@H](CC(=O)NCCCCc1ccccc1)C2	none (no result: PfGluPho inh, HKDC1 inhibitor)
O=C(C[n+]1ccc(C(=O)NCc2ccccc2)cc1)c1ccc(Cl)cc1	none
O=C(NCc1ccco1)c1ccc2c(c1)C(=O)c1ccccc1-2	ABHD5-PLIN5 inh 32.9 | ABHD5 PLIN5 conf 45.8 | HNF4 counter 48.8
O=C(CN1C(=O)S/C(=C\C=C\c2ccccc2)C1=O)Nc1ccc(O)cc1	ABHD5-PLIN5 inh 30 | ABHD5 PLIN5 conf inactive | HNF4 counter inactive
CCCC(=O)NC(c1cccc([N+](=O)[O-])c1)c1ccc2cccnc2c1O (stereo not given)	ABHD5-PLIN5 inh 28.7 (no result: HKDC1 inhibitor) | ABHD5 PLIN5 conf 26.1 | HNF4 counter inactive
Cn1c(N)c(C(=O)COC(=O)c2cc(S(=O)(=O)N3CCOCC3)ccc2F)c(=O)n(C)c1=O	none
C[C@@H]1CN([C@H](C)CO)C(=O)CCCn2cc(nn2)CO[C@H]1CN(C)C(=O)Nc1cccc(Oc2ccccn2)c1	none (no result: HKDC1 inhibitor)
O=C1CN(C(=O)c2ccccc2F)C(c2ccccc2)c2cc(Cl)ccc2N1 (stereo not given)	none
CC1CCN(S(=O)(=O)c2ccc(NC(=O)Cn3nnc(-c4ccccc4F)n3)cc2)CC1	ABHD5-PLIN5 inh 26 | ABHD5 PLIN5 conf 41 | HNF4 counter inactive
CC1C/C(=C/c2cccn2C)C(=O)/C(=C/c2cccn2C)C1 (stereo not given)	ABHD5-PLIN5 inh 42 | ABHD5 PLIN5 conf inactive | HNF4 counter 54
COc1ccc(NS(=O)(=O)c2ccc(C)c(C(=O)NCCCN3CCCC3=O)c2)cc1	ABHD5-PLIN5 inh 23.4 | ABHD5 PLIN5 conf inactive | HNF4 counter inactive
Cc1cc(N2CC(C)OC(C)C2)n2cc(-c3ccccc3)nc2n1 (stereo not given)	none
CCCc1c(-c2cccc(Br)c2)ncn1Cc1ccccc1OC	none (no result: PfGluPho inh, HKDC1 inhibitor)
NC(=O)CCN1CCN(CCOC2Cc3cc(Cl)ccc3Sc3ccccc32)CC1 (stereo not given)	ABHD5-PLIN5 inh 25 | ABHD5 PLIN5 conf 22 | HNF4 counter inactive
CCc1cccc(NC(=O)c2cccc3c2C(=O)N(C2CCCCC2)C3)c1	none
